Sampled rows, rich in hits. Any-hit rate of the full collection: about 2.8%.
CAL PDZ FP-1 – human CAL PDZ-peptide interaction inhibition. AID 504414. 330,000 tested, 0.02% active. Q9HD26. inhibition, % at 20 µM. purified CAL PDZ, TMR-peptide fluorescence polarization, 1 h;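 active means highest replicate inhibition of at least 40%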;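 further: plate controls were DMSO neutral control wells for no effect and unlabeled competitor peptide control wells for full effect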
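Test system: purified CerCALP PDZ construct; Compound dosing: one concentration, 20 µM compound; Also added: TMR-labelled reporter peptide T*-PRC34 bound in PDZ groove; Read-out: inhibition from polarization loss; Controls: unlabelled peptide and DMSO controls; Signal: FP readout, S and P plane fluorescence; Incubation: 1 h at RT.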
dFosB activator – activators of mouse delta FosB homodimer; purified delta FosB, TAMRA-CDK5 oligo fluorescence polarization; percent of positive-control signal above neutral wells; AID 493131; activation, % at 25 µM; 340,000 tested, 0.99% active;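 active means mean activation above about 17%, with every replicate also reaching it, limit read from the data, passing the limit was not always enough; inconclusive means only one of the two conditions met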
Target sequence (P13346 whole entry, looked up): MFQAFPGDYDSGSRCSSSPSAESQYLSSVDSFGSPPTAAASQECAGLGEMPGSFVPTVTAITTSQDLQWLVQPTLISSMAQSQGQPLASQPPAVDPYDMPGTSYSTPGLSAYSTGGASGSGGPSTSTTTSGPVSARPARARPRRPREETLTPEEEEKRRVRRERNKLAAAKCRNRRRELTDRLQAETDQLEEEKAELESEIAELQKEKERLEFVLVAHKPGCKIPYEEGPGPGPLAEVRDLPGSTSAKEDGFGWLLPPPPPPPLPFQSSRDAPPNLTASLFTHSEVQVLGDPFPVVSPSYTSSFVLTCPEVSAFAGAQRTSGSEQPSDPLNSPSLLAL
SR-BI HDL uptake – blocks mouse SR-BI lipid uptake from DiI-HDL. Q61009. ldlA[mSR-BI] CHO cells, DiI-HDL uptake fluorescence, 3 h. inhibition, % at 12.5 µM. 320,000 tested, 0.96% active. AID 488896;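 active means mean replicate inhibition of at least 70% and a set share of replicates each scoring 70 or more; inconclusive means meets just one of the two criteria; inactive means fails both criteria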;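 further: 0% = median of neutral control wells and 100% = median of positive control wells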
CAL PDZ FP-2 – inhibitors of human CAL PDZ peptide binding. purified CAL PDZ, TMR-peptide fluorescence polarization, 1 h. inhibition, % at 24.9 µM. 300,000 tested, 0.92% active;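 active means mean inhibition of at least 30% with at least half of replicates also reaching 30%; inconclusive means no clear call, values can overlap the other calls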;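 further: 0% = DMSO neutral control and 100% = excess unlabeled competitor peptide PRC23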
SR-BI DiI-HDL act – activators of SR-BI mediated HDL lipid uptake. CHO ldlA[mSR-BI] cells, DiI-HDL uptake fluorescence, 3 h; 100 = double the neutral-control signal. activation, % at 12.5 µM. 320,000 tested, 0.096% active. AID 504775;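 active means mean replicate activation of at least 60% and every replicate at or above 60%; inconclusive means mean or all-replicate condition met, but not both; inactive means mean below 60% and not all replicates reaching 60%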;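 further: 0% = median plate neutral-control signal and 100% = twice that signal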
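material = CHO ldlA[mSR-BI] cells | medium = Ham's F12 with 0.5% BSA, HEPES 25 mM, pH 7.4 | reagent = fluorescent DiI-HDL, 10 µg/mL final | compound dosing = single-point compound dose | incubation = 3 h, 37 °C | measured by = bottom-read fluorescence, 550/595 nm | measure = HDL uptake via cellular fluorescence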
Numbers without * were called inactive; ? = inconclusive; · = no result given.

SMILES	CAL PDZ FP-1	dFosB activator	SR-BI HDL uptake	CAL PDZ FP-2	SR-BI DiI-HDL act
CC(C)(CNC(=O)C1c2ccccc2-c2ccccc21)N1CCOCC1	-2	-10	-5	-2	5
C=CCOC(=O)C1=C(C)NC(=S)NC1/C=C/c1ccccc1 (centres undefined)	0	-6	82*	0	-82
CN(C)C(=O)CSc1nc2cc(S(=O)(=O)N3CCOCC3)ccc2o1	0	-2	-45	90*	45
COc1cccc(OC)c1C1=NC(C)(C)CO1	-1	-1	-17	·	17
Cc1ccc(C(=O)NN2C(=O)c3ccc(S(=O)(=O)c4ccc(C(=O)O)cc4)cc3C2=O)cc1	1	-2	-1	47*	1
COCCOc1ccc(C(F)(F)F)cc1NC(=O)c1ccc(F)cc1	0	3	40	-7	-40
CCc1nnc(NC(=O)CCC2CCCCC2)s1	0	-4	-7	-1	7
CC(=O)Nc1ccc2nc(NC(=O)COc3ccc([N+](=O)[O-])cc3)sc2c1	0	4	26	·	-26
O=C(CC(c1ccccc1)c1ccccc1)Nc1ccncc1	-3	-4	8	81*	-8
O=C(NC(=S)Nc1ccc(S(=O)(=O)Nc2nccs2)cc1)c1ccc(F)cc1	-2	-4	-20	54*	20
CC(C)c1ccc(N(CC(=O)NCc2ccc(F)cc2)C(=O)c2csnn2)cc1	-7	-1	-15	-2	15
CCc1nnc2sc(-c3ccc(NC(=O)CSc4ccc(Cl)cc4)cc3)nn12	-2	-3	77*	-2	·
COc1ccccc1N1CCN(C(=O)CCC(=O)N2CCN(c3ccccc3OC)CC2)CC1	·	-2	70*	-1	-70
CC(C)(C)n1nc2c(c1NC(=O)c1ccc(Cl)c([N+](=O)[O-])c1)CS(=O)(=O)C2	-2	-7	-9	-2	9
COc1cc(/C=C2/SC(=O)NC2=O)ccc1OC(=O)c1ccco1	-1	68*	-15	5	15
COc1ccc(-c2nc3ccc(C(=O)NCC(OC)OC)cc3nc2-c2ccc(OC)c(OC)c2)cc1OC	-2	-12	75*	0	-75
CC(CCc1ccccc1)N1CCN(C)CC1 (centres undefined)	0	8	9	1	-9
CC(=O)COc1ccc2c(-c3ccccc3)cc(=O)oc2c1C	-2	-21	72*	-7	-72
COCCn1c(Cc2ccccc2)nnc1SCC(=O)NC1CCCCC1	-1	0	-11	-2	11
CCOC(=O)c1[nH]cnc1N=Nc1c(O)ccc2ccccc12	2	-5	80*	-2	-80
Cc1ccccc1NC(=O)Cc1ccccc1	-2	-1	10	70*	-10
CCn1nc(C)c(Br)c1C(=O)Sc1ccccc1Cl	0	2	-7	2	7
CC1=C(C(=O)c2ccccc2)C(c2cccc([N+](=O)[O-])c2)NC(=S)N1 (centres undefined)	0	3	68	6	-68
Cc1nn2c(NCC(C)C)c3c(nc2c1-c1ccccc1)CCC3	1	-1	19	-6	-19
CC(C)Cn1cc(F)c(=O)n(CC(C)C)c1=O	0	-4	-30	-1	30
SMILES	CAL PDZ FP-1	dFosB activator	SR-BI HDL uptake	CAL PDZ FP-2	SR-BI DiI-HDL act
CCN(CC)S(=O)(=O)c1ccc(NC(=O)c2ccc(NS(C)(=O)=O)cc2)cc1	-1	-7	9	-2	-9
Cc1cccc(C(=O)Nc2sc(-c3ccccc3)cc2C(=O)O)c1	1	-9	-25	43*	25
Cc1ccc2c(N)c(C)ccc2c1	1	-1	3	-4	-3
CC(=O)Nc1ccc(S(=O)(=O)NCCS(=O)(=O)N2CCN(c3ccccc3)CC2)cc1	0	-4	-3	·	3
Cc1ccc2c(c1)N(CC(=O)NCCCN1CCN(C)CC1)C(=O)CO2	0	0	1	64*	-1
Cc1cc(C)c(NC(=O)Cn2nnc(C(=O)Nc3ccc(F)cc3F)c2N)c(C)c1	-1	25*	-13	-1	13
O=C(Nc1ccc(N2CCOCC2)c(Cl)c1)c1cccnc1	-1	3	13	·	-13
CCOc1ccc(/C=N/NC(=O)c2ccc(Cn3cc([N+](=O)[O-])cn3)o2)cc1	·	10	26	1	-26
Cc1ccc(CNc2ncnc3[nH]ncc23)cc1	5	-6	-7	62*	7
COc1cc(C(=O)NCCC(C)C)ccc1OCc1ccc(Cl)cc1Cl	-1	-2	82*	-2	-82
NS(=O)(=O)c1ccc(NC(=O)CSc2nc(Nc3ccccc3)nc(N3CCOCC3)n2)cc1	-3	15	-4	-5	4
CCCc1cc(N2CCCC2)n2nc(C)c(-c3ccccc3)c2n1	-1	-7	78*	-3	-78
COc1cc(/C=N/NC(=O)c2cc(-c3ccccc3)nc3ccccc23)ccc1O	1	-9	69	-5	-69
CCCCN(CC)CCNC(=O)c1cn(CCOC)c(=O)c2c1c1ccccc1n2C	0	-7	36	-2	-36
COc1ccc(NC(=O)N2CCCCCC2)cc1OC	-4	6	-20	9	20
N#Cc1ccc(NC(=O)Nc2ccc(Oc3ccc(NC(=O)Nc4ccc(C#N)cc4)cc3)cc2)cc1	-1	-9	87*	9	-87
O=C(Nc1cccc2ccccc12)/C(=C/c1ccc([N+](=O)[O-])cc1)NC(=O)c1ccccc1	-1	13	10	68*	-10
N/C(=N\c1nc(CSc2ccccn2)cc(=O)[nH]1)Nc1ccc(Cl)cc1Cl	0	-10	23	78*	-23
Cc1n[nH]c(C)c1NC(=O)CSc1nnnn1-c1cccc(F)c1	-1	2	0	-1	0
COc1ccc(OC)c(/C=C/C(=O)Nc2cccc(S(=O)(=O)N3CCCC3)c2)c1	-2	-7	87*	6	-87
CC1(C)CC(NC(=O)COc2ccc3c4c(c(=O)oc3c2)CCCC4)CC(C)(C)N1	-3	-17	-10	-5	10
CN1/C(=C\C=C(C#N)C#N)C(C)(C)c2ccccc21	-1	113*	6	-4	-6
COc1ccc(CCN(C)C(=O)c2c(C)noc2C)cc1OC	-1	-9	-29	-3	29
O=C(Cc1ccc(NC(=O)C2CCCN(C(=O)C3CCCC3)C2)cc1)Nc1cccc(C(=O)N2CCCC2)c1 (centres undefined)	0	-6	75*	-6	-75
